# Assay results: ChEMBL document CHEMBL3526008, “Identification of amiodarone metabolites in human bile by ultraperformance liquid chromatography/quadrupole time-of-flight mass spectrometry” (Drug Metab Dispos, 2011)
# Tested on: not listed separately
# Experiment: Drug level in human liver S9 fraction assessed as compound formation treated with 50 uM amiodarone for 60 mins by UPLC-Q/TOF mass spectrometry in presence of NADPH
# Assay type: ADME, subcellular
# Conditions: s9, 1 h
# Outline: (§1)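 Pooled human liver S9 at 2.0 mg/ml protein in 100 mM potassium phosphate pH 7.4, 37°C. Amiodarone 50 μM (DMSO 0.1% final). 3 min preincubation, then started with 2.0 mM NADPH. Quenched at 60 min with equal volume of ice-cold acetonitrile. Controls lacked NADPH or substrate. Duplicates. Read-out by UPLC-Q/TOF MS and UPLC-UV.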
row,SMILES,Drug metabolism
1,CCN(CC)CCOc1c(I)cc(C(=O)c2c(CCCCO)oc3ccccc23)cc1I,metabolite_detected
2,CCN(CC)CCOc1c(I)cc(C(=O)c2c(CCC(C)O)oc3ccccc23)cc1I (stereo not drawn),metabolite_detected
3,CCCCc1oc2ccccc2c1C(=O)c1cc(I)c(O)c(I)c1,metabolite_detected
4,CCNCCOc1c(I)cc(C(=O)c2c(CCCC(=O)O)oc3ccccc23)cc1I,metabolite_detected
5,CCCCc1oc2cc(O)ccc2c1C(=O)c1cc(I)c(OCCN(CC)CC)c(I)c1,metabolite_detected
6,CCN(CC)CCOc1ccc(C(=O)c2c(CCCC(=O)O)oc3ccccc23)cc1I,metabolite_detected
7,CCCCc1oc2ccccc2c1C(=O)c1cc(I)c(OCCO)c(I)c1,metabolite_detected
8,CCCCc1oc2ccccc2c1C(=O)c1ccc(OCCNCC)c(I)c1,metabolite_detected
9,CCCCc1oc2ccccc2c1C(=O)c1cc(I)c(OCCNCC)c(I)c1 [DESETHYLAMIODARONE],metabolite_detected

# Tested on: not listed separately
# Experiment: Drug level in arrhythmia patient bile treated with amiodarone at 200 mg/day, po for 7 days by UPLC-Q/TOF mass spectrometry
# Assay type: ADME, organism-based
# Conditions: human, in vivo, 168 h
# Outline: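 Three arrhythmia patients (66-89 y, 1 male, 2 female) with T-tube drainage after hepatobiliary surgery. Bile collected from T-tube at 1-h intervals (about 10 ml) over 24 h, stored at -20°C. Glucuronides hydrolysed with β-glucuronidase in 1 M citrate pH 5.0, 37°C, 16 h. Profiled by UPLC-Q/TOF on HSS T3 column, formic acid/acetonitrile gradient, ES+, m/z 80–1000.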
row,SMILES,Drug metabolism
1,CCN(CC)CCOc1c(I)cc(C(=O)c2c(CCCCO)oc3ccccc23)cc1I,metabolite_detected
2,CCN(CC)CCOc1c(I)cc(C(=O)c2c(CCC(C)O)oc3ccccc23)cc1I (stereo not drawn),metabolite_detected
3,CCCCc1oc2ccccc2c1C(=O)c1cc(I)c(O)c(I)c1,metabolite_detected
4,CCNCCOc1c(I)cc(C(=O)c2c(CCCC(=O)O)oc3ccccc23)cc1I,metabolite_detected
5,CCCCc1oc2cc(O)ccc2c1C(=O)c1cc(I)c(OCCN(CC)CC)c(I)c1,metabolite_detected
6,CCN(CC)CCOc1c(I)cc(C(=O)c2c(CCCC(=O)O)oc3ccccc23)cc1I,metabolite_detected
7,CCN(CC)CCOc1ccc(C(=O)c2c(CCCC(=O)O)oc3ccccc23)cc1I,metabolite_detected
8,CCCCc1oc2ccccc2c1C(=O)c1cc(I)c(OCCO)c(I)c1,metabolite_detected
9,CCCCc1oc2ccccc2c1C(=O)c1ccc(OCCNCC)c(I)c1,metabolite_detected
10,CCCCc1oc2ccccc2c1C(=O)c1cc(I)c(OCCNCC)c(I)c1 [DESETHYLAMIODARONE],metabolite_detected

# Tested on: Liver microsome
# Experiment: Drug level in human liver microsomes assessed as compound formation treated with 50 uM amiodarone for 60 mins by UPLC-Q/TOF mass spectrometry in presence of NADPH
# Assay type: ADME
# Conditions: 1 h
# Outline: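 Pooled human liver microsomes at 1.0 mg/ml protein in 100 mM potassium phosphate pH 7.4, 37°C. Amiodarone 50 μM (DMSO 0.1% final). 3 min preincubation, then started with 2.0 mM NADPH. Stopped at 60 min with equal volume of ice-cold acetonitrile. Controls lacked NADPH or substrate. Duplicates. Analysed by UPLC-Q/TOF MS.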
row,SMILES,Drug metabolism
1,CCN(CC)CCOc1c(I)cc(C(=O)c2c(CCCCO)oc3ccccc23)cc1I,metabolite_detected
2,CCN(CC)CCOc1c(I)cc(C(=O)c2c(CCC(C)O)oc3ccccc23)cc1I (stereo not drawn),metabolite_detected
3,CCCCc1oc2ccccc2c1C(=O)c1cc(I)c(O)c(I)c1,metabolite_detected
4,CCCCc1oc2cc(O)ccc2c1C(=O)c1cc(I)c(OCCN(CC)CC)c(I)c1,metabolite_detected
5,CCCCc1oc2ccccc2c1C(=O)c1cc(I)c(OCCO)c(I)c1,metabolite_detected
6,CCCCc1oc2ccccc2c1C(=O)c1ccc(OCCNCC)c(I)c1,metabolite_detected
7,CCCCc1oc2ccccc2c1C(=O)c1cc(I)c(OCCNCC)c(I)c1 [DESETHYLAMIODARONE],metabolite_detected

# Tested on: not listed separately
# Experiment: Drug level in human liver S9 fraction assessed as compound formation treated with 50 uM amiodarone for 60 mins by LC-UV analysis in presence of NADPH
# Assay type: ADME, subcellular
# Conditions: s9, 1 h
# Outline: as §1
row,SMILES,Drug metabolism
1,CCCCc1oc2ccccc2c1C(=O)c1cc(I)c(OCCNCC)c(I)c1 [DESETHYLAMIODARONE],metabolite_detected

# Tested on: not listed separately
# Experiment: Drug level in human liver S9 fraction assessed as alcohol dehydrogenase-mediated compound formation treated with 50 uM amiodarone for 60 mins by UPLC-Q/TOF mass spectrometry in presence of NADPH
# Assay type: ADME, subcellular
# Conditions: s9, 1 h
# Outline: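 Human liver S9 (2.0 mg/ml) in 100 mM potassium phosphate pH 7.4 at 37°C. Preincubated 10 min with or without 5 μM 4-methylpyrazole (final), then 50 μM amiodarone added. Incubated 60 min with 2.0 mM NADPH. Carboxylic acid metabolite compared by LC/MS between incubations with and without 4-MP. Duplicates.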
row,SMILES,Drug metabolism
1,CCN(CC)CCOc1c(I)cc(C(=O)c2c(CCCC(=O)O)oc3ccccc23)cc1I,metabolite_detected

# Tested on: not listed separately
# Experiment: Retention time of the compound by UPLC-Q/TOF mass spectrometry
# Assay type: physicochemical
# Conditions: not given
# Outline: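 UPLC on HSS T3 column (1.8 μm, 2.1 × 100 mm). Mobile phase 0.05% formic acid in water and in acetonitrile. Q/TOF detection in ES+ with leucine enkephalin lock mass.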
row,SMILES,Retention_time [min]
1,CCN(CC)CCOc1c(I)cc(C(=O)c2c(CCCCO)oc3ccccc23)cc1I,14.3
2,CCN(CC)CCOc1c(I)cc(C(=O)c2c(CCC(C)O)oc3ccccc23)cc1I (stereo not drawn),14.5
3,CCCCc1oc2ccccc2c1C(=O)c1cc(I)c(O)c(I)c1,16.3
4,CCNCCOc1c(I)cc(C(=O)c2c(CCCC(=O)O)oc3ccccc23)cc1I,13.4
5,CCCCc1oc2cc(O)ccc2c1C(=O)c1cc(I)c(OCCN(CC)CC)c(I)c1,15.5
6,CCN(CC)CCOc1c(I)cc(C(=O)c2c(CCCC(=O)O)oc3ccccc23)cc1I,14.2
7,CCN(CC)CCOc1ccc(C(=O)c2c(CCCC(=O)O)oc3ccccc23)cc1I,13.3
8,CCCCc1oc2ccccc2c1C(=O)c1cc(I)c(OCCO)c(I)c1,21.5
9,CCCCc1oc2ccccc2c1C(=O)c1ccc(OCCNCC)c(I)c1,16.2
10,CCCCc1oc2ccccc2c1C(=O)c1cc(I)c(OCCNCC)c(I)c1 [DESETHYLAMIODARONE],17
